Source: ChEMBL document CHEMBL1126584 (J Med Chem, 1993)

biological target: T1, D(2) dopamine receptor (Rattus norvegicus, UniProt P61169); assay: Binding affinity against D2 receptor in rat corpus striatum using [3H]sulpiride as the radioligand; format: tissue-based
How it was run: (§1)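 Fresh rat striatum homogenised in 50 mM Tris-HCl pH 7.5, pellet resuspended in buffer with 100 mM NaCl to 3.75 mg wet weight/mL. Incubated with 3 nM [3H]sulpiride for 60 min at 25 °C, in triplicate; 10 μM haloperidol defined nonspecific binding. Filtration on polyethyleneimine-treated filters; IC50 from concentration-response curves converted to Ki by Cheng-Prusoff; mean of at least three determinations.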

T1 sequence (P61169 whole entry): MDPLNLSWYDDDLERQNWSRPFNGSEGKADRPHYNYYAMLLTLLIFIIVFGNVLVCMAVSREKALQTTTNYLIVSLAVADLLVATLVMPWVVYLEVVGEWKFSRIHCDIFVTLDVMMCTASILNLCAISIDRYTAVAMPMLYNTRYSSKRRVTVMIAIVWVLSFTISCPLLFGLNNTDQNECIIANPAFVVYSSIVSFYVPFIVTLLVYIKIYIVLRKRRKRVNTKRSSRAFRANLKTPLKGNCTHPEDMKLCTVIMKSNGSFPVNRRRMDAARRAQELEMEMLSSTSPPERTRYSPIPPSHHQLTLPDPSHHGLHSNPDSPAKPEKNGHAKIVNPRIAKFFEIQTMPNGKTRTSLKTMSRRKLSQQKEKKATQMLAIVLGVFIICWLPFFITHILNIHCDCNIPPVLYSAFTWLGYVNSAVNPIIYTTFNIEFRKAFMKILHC

Going from c1ccc2c(c1)CN(CCN1C3CCC1c1c([nH]c4ccccc14)C3)C2 (stereo not drawn) to c1ccc(CCCCN2C3CCC2c2c([nH]c4ccccc24)C3)cc1 (stereo not drawn), the Ki falls from 2000 nM to 733 nM (2.7-fold). The second binds more tightly here.

Going from CC/C=C/N1C2CCC1c1c([nH]c3ccccc13)C2 (stereo not drawn) to CCN1C2CCC1c1c([nH]c3ccccc13)C2 (stereo not drawn), the Ki rises from 710 nM to greater than 10000 nM.

Going from c1coc(CCCCN2C3CCC2c2c([nH]c4ccccc24)C3)c1 (racemic) to c1csc(CCCCN2C3CCC2c2c([nH]c4ccccc24)C3)c1 (stereo not drawn), the Ki falls from 1270 nM to 620 nM (2-fold). The second binds more tightly here.

First: O=C1CC2(CCCC2)CC(=O)N1CCCCN1C2CCC1c1c([nH]c3ccccc13)C2 (stereo not drawn)
Second: c1coc(CCCCN2C3CCC2c2c([nH]c4ccccc24)C3)c1 (stereo in doubt; 40)
The Ki of the first is 2.4-fold higher: 3000 nM for the first, 1270 nM for the second.

O=C(CCCN1C2CCC1c1c([nH]c3ccccc13)C2)c1ccc(F)cc1 (stereo not drawn) and c1coc(CCCCN2C3CCC2c2c([nH]c4ccccc24)C3)c1 (single isomer, unassigned; (+)) are within 1.5-fold of each other in Ki: 270 nM for the first, 330 nM for the second.

c1ccc2c3c([nH]c2c1)CC1CCC3N1CCCCc1nccs1 (stereo not drawn) and c1coc(CCCCN2C3CCC2c2c([nH]c4ccccc24)C3)c1 (single isomer, unassigned; (-)) are within 1.5-fold of each other in Ki: 2230 nM for the first, 3150 nM for the second.

Compared with CCCN1C2CCC1c1c([nH]c3ccccc13)C2 (stereo not drawn), CN(CCN1C2CCC1c1c([nH]c3ccccc13)C2)C(=O)Cc1ccc(Cl)c(Cl)c1 (stereo not drawn) is 3-fold lower in Ki: 11200 nM for the first, 3790 nM for the second.

Going from c1ccc(-n2c3c(c4ccccc42)C2CCC(C3)N2)cc1 (stereo not drawn) to c1ccc(CCCCN2C3CCC2c2c(n(-c4ccccc4)c4ccccc24)C3)cc1 (stereo not drawn), the Ki falls from 10000 nM to 1570 nM (6.4-fold).

For Fc1ccc2[nH]c3c(c2c1)C1CCC(C3)N1Cc1ccccc1 (stereo not drawn), the Ki was 2420 nM.

biological target: T1, D(2) dopamine receptor; assay: Compound was tested for binding affinity against D2 receptor in rat corpus striatum, using [3H]sulpiride as the radioligand; format: tissue-based; how it was run: as §1

With c1ccc2c3c([nH]c2c1)CC1CCC3N1 (stereo not drawn) the Ki was greater than 100 µM.
